The results in this text go back to ChEMBL document CHEMBL1137875, “The identification and optimization of 2,4-diketobutyric acids as flap endonuclease 1 inhibitors” (Bioorg Med Chem Lett, 2004).

For orientation: IC50 means the concentration at which inhibition is half-maximal. Low readings indicate inhibition by little substance, high ones a need for much substance.

Some results are limits rather than exact numbers.

Assay [1] deals with T1, DNA excision repair protein ERCC-5 (Homo sapiens, UniProt P28715).
T1 sequence (P28715 whole entry): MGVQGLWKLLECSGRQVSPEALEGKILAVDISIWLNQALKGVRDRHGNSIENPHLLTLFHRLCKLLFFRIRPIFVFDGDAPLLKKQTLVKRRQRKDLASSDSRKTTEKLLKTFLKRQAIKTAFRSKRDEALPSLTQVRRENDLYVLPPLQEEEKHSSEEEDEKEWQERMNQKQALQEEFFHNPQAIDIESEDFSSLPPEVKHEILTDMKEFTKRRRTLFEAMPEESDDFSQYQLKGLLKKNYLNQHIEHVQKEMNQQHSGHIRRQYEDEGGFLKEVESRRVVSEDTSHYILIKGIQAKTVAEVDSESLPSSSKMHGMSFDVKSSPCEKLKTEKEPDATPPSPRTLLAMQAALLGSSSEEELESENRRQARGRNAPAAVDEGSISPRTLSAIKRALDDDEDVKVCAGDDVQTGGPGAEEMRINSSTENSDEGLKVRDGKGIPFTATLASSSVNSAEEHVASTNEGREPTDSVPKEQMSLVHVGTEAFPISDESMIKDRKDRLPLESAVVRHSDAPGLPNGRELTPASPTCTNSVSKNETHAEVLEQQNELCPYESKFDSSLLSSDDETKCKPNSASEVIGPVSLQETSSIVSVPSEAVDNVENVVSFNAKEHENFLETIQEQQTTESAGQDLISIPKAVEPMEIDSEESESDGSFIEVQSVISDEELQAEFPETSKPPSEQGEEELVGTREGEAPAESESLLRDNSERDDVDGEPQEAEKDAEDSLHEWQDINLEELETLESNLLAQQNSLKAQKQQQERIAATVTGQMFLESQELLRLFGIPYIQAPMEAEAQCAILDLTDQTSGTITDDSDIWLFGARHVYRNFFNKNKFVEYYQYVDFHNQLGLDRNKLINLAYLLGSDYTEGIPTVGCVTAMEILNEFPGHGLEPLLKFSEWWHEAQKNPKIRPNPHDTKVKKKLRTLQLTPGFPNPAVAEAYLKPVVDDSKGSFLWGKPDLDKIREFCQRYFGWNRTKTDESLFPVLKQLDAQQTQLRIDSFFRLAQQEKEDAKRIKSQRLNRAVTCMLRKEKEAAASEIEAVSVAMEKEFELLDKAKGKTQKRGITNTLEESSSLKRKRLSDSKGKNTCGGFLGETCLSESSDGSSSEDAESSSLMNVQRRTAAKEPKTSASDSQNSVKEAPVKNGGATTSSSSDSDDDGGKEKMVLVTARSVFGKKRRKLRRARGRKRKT
In words: Concentration required for 50% inhibition of Xeroderma pigmentosum G. In short, it runs like this: (§1)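 Fluorescence nuclease assay with 5 pmol BVT substrate in buffer at pH 8.0 containing 10 mM MgCl₂, 0.5 mM 2-mercaptoethanol, BSA and circular plasmid. Enzyme was 180 U FEN1 or 50 ng XPG. Reactions ran 90 min at room temperature and were stopped with 0.025% SDS/12.5 mM EDTA. Fluorescence was read at 485 nm excitation/538 nm emission.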

The next assay concerns the target Flap endonuclease 1 (Homo sapiens, UniProt P39748). In words: Concentration required for 50% inhibition of Flap endonuclease-1. In short, it runs like this:
as §1

Chain of Flap endonuclease 1 (P39748 whole entry): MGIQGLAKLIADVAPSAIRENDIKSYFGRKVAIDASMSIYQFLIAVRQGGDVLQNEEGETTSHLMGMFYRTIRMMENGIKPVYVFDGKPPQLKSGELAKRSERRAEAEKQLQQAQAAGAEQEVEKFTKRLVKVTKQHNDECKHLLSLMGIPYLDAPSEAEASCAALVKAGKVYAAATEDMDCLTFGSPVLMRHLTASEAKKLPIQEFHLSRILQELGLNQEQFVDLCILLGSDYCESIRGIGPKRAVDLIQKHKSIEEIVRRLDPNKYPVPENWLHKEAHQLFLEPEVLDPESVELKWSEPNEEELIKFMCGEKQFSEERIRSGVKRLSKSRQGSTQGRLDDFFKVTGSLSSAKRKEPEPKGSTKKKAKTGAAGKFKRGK

`O=C(O)C(=O)CC(=O)c1ccco1`: the IC50 in assay [1] was 41 µM; against Flap endonuclease 1, 64.2 µM.

As for `O=C(CC(=O)c1nnn[nH]1)c1ccc(Oc2ccccc2)cc1`, the IC50 in assay [1] worked out at 97 µM; at Flap endonuclease 1 it was 63.2 µM.

With `C=C(CC(=O)c1ccc(Oc2ccccc2)cc1)C(=O)O`, the IC50 (in assay [1]; against Flap endonuclease 1) was above 100 µM throughout.

On to `O=C(O)C(=O)Cc1ncc(-c2ccccc2)s1`, for which the IC50 worked out at 31.7 µM in assay [1] and 46.4 µM at Flap endonuclease 1.

For the compound `O=C(CC(=O)c1cc(=O)[nH]o1)c1ccc(Oc2ccccc2)cc1`, the IC50 (in assay [1]; on Flap endonuclease 1) was above 100 µM in each case.

For `O=C(O)C(=O)CC(=O)c1ccc(-c2ccccc2)s1`, the IC50 in assay [1] turned out to be 1.85 µM; against Flap endonuclease 1 it was 7.65 µM.

As to `COc1ccc(-c2ccc(Cl)c(C(=O)CC(=O)C(=O)O)c2)cc1`, the IC50 in assay [1] stood at 0.57 µM; at Flap endonuclease 1, 0.19 µM.

On to `O=C(O)C(=O)CC(=O)c1ccc(-c2ccc(OC(F)(F)F)cc2)s1`, for which the figures for the IC50 (in assay [1]; against Flap endonuclease 1) were 0.31 µM and 0.44 µM, respectively.

Take `O=C(O)C(=O)CC(=O)c1ccc(-c2ccc(Cl)cc2)o1`: the results for the IC50 (in assay [1]; on Flap endonuclease 1) were 0.98 µM and 10.8 µM, respectively.

For the compound `O=C(O)C(=O)CC(=O)c1ccc(-c2ccc(Cl)cc2)cc1Cl`, the figures for the IC50 (in assay [1]; against Flap endonuclease 1) were 1.77 µM and 0.41 µM, respectively.

On to `O=C(O)C(=O)CC(=O)c1cccs1`, for which the IC50 is 38.7 µM in assay [1] and 10.1 µM on Flap endonuclease 1.

In the case of `O=C(O)C(=O)CC(=O)c1cccc(Cl)c1`, the IC50 in assay [1] is 13.1 µM; on Flap endonuclease 1 it was 6.96 µM.

For the compound `O=C(O)C(=O)CC(=O)c1c(Cl)cccc1Cl`, the IC50 was above 100 µM in assay [1] and 37.9 µM at Flap endonuclease 1.

Consider `O=C(O)C(=O)CC(=O)c1ccc(-c2ccccc2Cl)o1`, for which the IC50 in assay [1] came to 1.85 µM; against Flap endonuclease 1, 12.2 µM.

Take `CC(C)(C)c1ccc(-c2ccc(C(=O)CC(=O)C(=O)O)o2)cc1`: the IC50 in assay [1] came out at 3.13 µM; against Flap endonuclease 1, 13.5 µM.

For `COc1ccc(-c2cccc(C(=O)CC(=O)C(=O)O)c2)cc1`, the IC50 in assay [1] came to 1.59 µM; at Flap endonuclease 1, 1.36 µM.

As for `O=C(O)C(=O)CC(=O)c1ccc(Oc2ccccc2)cc1`, the IC50 in assay [1] was determined as 1.87 µM; on Flap endonuclease 1 it was 1.75 µM.

Turning to `O=C(O)C(=O)CC(=O)c1cccc(-c2ccccc2)c1`, the IC50 in assay [1] amounted to 3.24 µM; against Flap endonuclease 1, 3.62 µM.

Turning to `O=C(O)C(=O)CC(=O)c1cccc(Cl)c1Cl`, the IC50 in assay [1] stood at 22.1 µM; at Flap endonuclease 1, 17.7 µM.

Turning to `Cc1ccccc1C(=O)CC(=O)C(=O)O`, the results for the IC50 (in assay [1]; against Flap endonuclease 1) were 54.5 µM and 12.9 µM, respectively.

On to `O=C(O)C(=O)CC(=O)c1cccc(Oc2ccccc2)c1`, for which the figures for the IC50 (in assay [1]; at Flap endonuclease 1) were 5.44 µM and 7.31 µM, respectively.

Regarding `O=C(O)C(=O)CC(=O)c1ccc(Cl)cc1Cl`, the IC50 in assay [1] is 9.85 µM; at Flap endonuclease 1 it was 5.53 µM.

`O=C(O)C(=O)CC(=O)c1cc(Cl)ccc1Cl`: the IC50 stood at 7 µM in assay [1] and 1.82 µM against Flap endonuclease 1.

For `O=C(O)C(=O)CC(=O)c1cc(-c2ccccc2)ccc1Cl`, the IC50 in assay [1] is 1.13 µM; against Flap endonuclease 1 it was 0.33 µM.

For the compound `O=C(O)C(=O)CC(=O)c1ccccc1`, the values for the IC50 (in assay [1]; against Flap endonuclease 1) were 75.4 µM and 24.9 µM, respectively.

With `O=C(O)C(=O)CC(=O)c1ccc(-c2ccccc2)cc1`, the IC50 in assay [1] was 1.6 µM; against Flap endonuclease 1, 3.5 µM.

With `O=C(CC(=O)c1nnn[nH]1)c1ccc(-c2ccccc2)cc1`, the IC50 (in assay [1]; at Flap endonuclease 1) was above 100 µM each time.

`CCOc1ccc(-c2ccc(C(=O)CC(=O)C(=O)O)o2)cc1`: the half-maximal inhibitory concentration (IC50) amounted to 1.4 µM in assay [1] and 11.3 µM against Flap endonuclease 1.

In the case of `COc1ccc(Cn2nnnc2C(=O)CC(=O)c2ccc(-c3ccccc3)cc2)cc1`, the results for the IC50 (in assay [1]; on Flap endonuclease 1) were 52.4 µM and 34.3 µM, respectively.

For `O=C(O)C(=O)CC(=O)c1ccc(-c2ccc(Cl)c(F)c2)s1`, the concentration for half-maximal inhibition (IC50) in assay [1] was determined as 0.9 µM; on Flap endonuclease 1, 0.57 µM.

Consider `O=C(O)C(=O)CC(=O)c1ccccc1Cl`, for which the IC50 turned out to be 38.1 µM in assay [1] and 3.51 µM against Flap endonuclease 1.

In the case of `O=C(O)C(=O)CC(=O)c1ccccc1F`, the IC50 in assay [1] was determined as 78.5 µM; at Flap endonuclease 1 it was 14.5 µM.

Regarding `O=C(c1ccc(Oc2ccccc2)cc1)c1ncc2cccnc2c1O`, the IC50 in assay [1] was above 100 µM; against Flap endonuclease 1 it was 29 µM.

For the compound `O=C(O)C(=O)CC(=O)c1ccc(Cl)cc1`, the values for the IC50 (in assay [1]; at Flap endonuclease 1) were 12.7 µM and 19.3 µM, respectively.

Turning to `O=C(O)C(=O)CC(=O)c1ccc(-c2ccccc2)o1`, the IC50 in assay [1] came out at 1.81 µM; against Flap endonuclease 1 it was 1.66 µM.
